Tests used:
Assay type in all cases: functional
[1] = test system: Mus musculus; assay: Antitumor activity was determined for median survival of mice against P-388 leukemia in mice at a dose of 300 mg/kg
How it was run: (§1)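 Male B6D2F1J mice implanted ip with 10⁶ P-388 cells on day 0; test agents given ip on days 1–4 (qd × 4) in sterile saline, or in 10% Tween 80 for the lipophilic thioether. Groups of 5 treated mice, with 10–17 untreated controls per experiment. Mice weighed on days 1 and 7 to give the 7-day weight change in g and %. Survival recorded in days as median and range.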

[2] = test system: Mus musculus; assay: Antitumor activity was determined for average 7-day weight change against P-388 leukemia in mice at a dose of 300 mg/kg
How it was run: (§2)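 Male B6D2F1J mice given 10⁶ P-388 cells ip on day 0, then treated ip once daily on days 1-4 (qd × 4), 5 mice per dose group. Compounds dosed in sterile saline, except one lipophilic thioether given in 10% Tween 80. Mice weighed on days 1 and 7; mean weight per mouse on day 1 and 7-day weight change reported in g and as percent.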

[3] = test system: Mus musculus; assay: Antitumor activity was determined for average weight on day 1 against P-388 leukemia in mice at a dose of 300 mg/kg
How it was run: (§3)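 Male B6D2F1J mice, groups of 5, inoculated ip with 10⁶ P-388 cells on day 0. Drug given ip on days 1-4 (qd × 4) in sterile saline, or in 10% Tween 80 for the poorly water-soluble thioether. Average weight per mouse recorded on day 1, with reweighing on day 7 for percent weight change. Untreated control groups had 10-17 animals per experiment.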

[4] = test system: Mus musculus; assay: Antitumor activity was determined for survival range of mice against P-388 leukemia in mice at a dose of 200 mg/kg; how it was run: as §1
[5] = test system: Mus musculus; assay: Antitumor activity was determined for average 7-day weight change against P-388 leukemia in mice at a dose of 25 mg/kg; how it was run: as §2
[6] = test system: Mus musculus; assay: Antitumor activity was determined for 7-day average percent weight change against P-388 leukemia in mice at a dose of 50 mg/kg; how it was run: as §2
[7] = test system: Mus musculus; assay: Antitumor activity was determined for median survival of mice against P-388 leukemia in mice at a dose of 200 mg/kg; how it was run: as §1
[8] = test system: Mus musculus; assay: Antitumor activity was determined for median survival of mice against P-388 leukemia in mice at a dose of 50 mg/kg; how it was run: as §1
[9] = test system: Mus musculus; assay: Antitumor activity was determined for average weight on day 1 against P-388 leukemia in mice at a dose of 200 mg/kg; how it was run: as §3
[10] = test system: Mus musculus; assay: Antitumor activity was determined for survival range of mice against P-388 leukemia in mice at a dose of 25 mg/kg; how it was run: as §1
[11] = test system: Mus musculus; assay: Antitumor activity was determined for survival range of mice against P-388 leukemia in mice at a dose of 50 mg/kg; how it was run: as §1
[12] = test system: Mus musculus; assay: Antitumor activity was determined for median survival of mice against P-388 leukemia in mice at a dose of 100 mg/kg; how it was run: as §1
[13] = test system: Mus musculus; assay: Percent increase in life span against P-388 leukemia in mice was determined at a dose of 100 mg/kg; details: P388
How it was run: (§4)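 Male B6D2F1J mice, 5 per dose group, received 10⁶ P-388 cells ip on day 0. Dosing was ip qd × 4 on days 1-4 in sterile saline, or 10% Tween 80 for the butyl thioether. Median survival times of treated (T) and untreated control (C, 10-17 mice) groups were compared: %ILS = [(T/C) − 1]100. Weights taken on days 1 and 7.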

[14] = test system: Mus musculus; assay: Antitumor activity was determined for 7-day average percent weight change against P-388 leukemia in mice at a dose of 300 mg/kg; how it was run: as §2
[15] = test system: Mus musculus; assay: Antitumor activity was determined for median survival of mice against P-388 leukemia in mice at a dose of 25 mg/kg; how it was run: as §1
[16] = test system: Mus musculus; assay: Antitumor activity was determined for average 7-day weight change against P-388 leukemia in mice at a dose of 100 mg/kg; how it was run: as §2
[17] = test system: L1210; assay: Evaluated for cytotoxicity against L1210 mouse leukemia cells; details: read-out: ID50 (the source's name)
How it was run: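 L1210 murine leukemia cells in Eagle's minimal essential medium with 15% fetal calf serum, streptomycin (100 μg/mL), penicillin (100 units/mL) and 0.05 mM 2-mercaptoethanol. Cells counted by Coulter counter after 48 h exposure. ID50 is the 50% growth-inhibitory dose. Triplicate assays, standard deviation ±10%.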

[18] = test system: Mus musculus; assay: Antitumor activity was determined for 7-day average percent weight change against P-388 leukemia in mice at a dose of 100 mg/kg; how it was run: as §2
[19] = test system: Mus musculus; assay: Antitumor activity was determined for 7-day average percent weight change against P-388 leukemia in mice at a dose of 200 mg/kg; how it was run: as §2
[20] = test system: Mus musculus; assay: Antitumor activity was determined for survival range of mice against P-388 leukemia in mice at a dose of 300 mg/kg; how it was run: as §1
[21] = test system: Mus musculus; assay: Antitumor activity was determined for average weight on day 1 against P-388 leukemia in mice at a dose of 50 mg/kg; how it was run: as §3
[22] = test system: Mus musculus; assay: Antitumor activity was determined for survival range of mice against P-388 leukemia in mice at a dose of 100 mg/kg; how it was run: as §1
[23] = test system: Mus musculus; assay: Percent increase in life span against P-388 leukemia in mice was determined at a dose of 50 mg/kg; details: P388; how it was run: as §4
[24] = test system: Mus musculus; assay: Antitumor activity was determined for average weight on day 1 against P-388 leukemia in mice at a dose of 25 mg/kg; how it was run: as §3
[25] = test system: Mus musculus; assay: Percent increase in life span against P-388 leukemia in mice was determined at a dose of 25 mg/kg; details: P388; how it was run: as §4
[26] = test system: Mus musculus; assay: Antitumor activity was determined for average 7-day weight change against P-388 leukemia in mice at a dose of 50 mg/kg; how it was run: as §2
[27] = test system: Mus musculus; assay: Antitumor activity was determined for average 7-day weight change against P-388 leukemia in mice at a dose of 200 mg/kg; how it was run: as §2
[28] = test system: Mus musculus; assay: Percent increase in life span against P-388 leukemia in mice was determined at a dose of 200 mg/kg; details: P388; how it was run: as §4
[29] = test system: Mus musculus; assay: Percent increase in life span against P-388 leukemia in mice was determined at a dose of 300 mg/kg; details: P388; how it was run: as §4
[30] = test system: Mus musculus; assay: Antitumor activity was determined for 7-day average percent weight change against P-388 leukemia in mice at a dose of 25 mg/kg; how it was run: as §2
[31] = test system: Mus musculus; assay: Antitumor activity was determined for average weight on day 1 against P-388 leukemia in mice at a dose of 100 mg/kg; how it was run: as §2
[32] = test system: Mus musculus; assay: Percent increase in life span against P-388 leukemia in mice was determined at a dose of 8 mg/kg; details: P388; how it was run: as §4
[33] = test system: Mus musculus; assay: Antitumor activity was determined for survival range of mice against P-388 leukemia in mice at a dose of 16 mg/kg; how it was run: as §1
[34] = test system: Mus musculus; assay: Antitumor activity was determined for average 7-day weight change against P-388 leukemia in mice at a dose of 32 mg/kg; how it was run: as §2
[35] = test system: Mus musculus; assay: Percent increase in life span against P-388 leukemia in mice was determined at a dose of 32 mg/kg; details: P388; how it was run: as §4
[36] = test system: Mus musculus; assay: Antitumor activity was determined for average 7-day weight change against P-388 leukemia in mice at a dose of 8 mg/kg; how it was run: as §2
[37] = test system: Mus musculus; assay: Antitumor activity was determined for survival range of mice against P-388 leukemia in mice at a dose of 8 mg/kg
How it was run: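 Male B6D2F1J mice, 5 per dose group, implanted ip with 10⁶ P-388 leukemia cells on day 0. Drug given ip daily on days 1-4 (qd × 4) in sterile saline, or in 10% Tween 80 for the butyl thioether. Survival range recorded in days. Untreated control groups had 10-17 animals per experiment. Mice weighed on days 1 and 7.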

[38] = test system: Mus musculus; assay: Antitumor activity was determined for median survival of mice against P-388 leukemia in mice at a dose of 16 mg/kg; how it was run: as §1
[39] = test system: Mus musculus; assay: Antitumor activity was determined for average 7-day weight change against P-388 leukemia in mice at a dose of 16 mg/kg; how it was run: as §2
[40] = test system: Mus musculus; assay: Antitumor activity was determined for median survival of mice against P-388 leukemia in mice at a dose of 8 mg/kg; how it was run: as §1
[41] = test system: Mus musculus; assay: Antitumor activity was determined for median survival of mice against P-388 leukemia in mice at a dose of 32 mg/kg; how it was run: as §1
[42] = test system: Mus musculus; assay: Antitumor activity was determined for average weight on day 1 against P-388 leukemia in mice at a dose of 8 mg/kg; how it was run: as §3
[43] = test system: Mus musculus; assay: Antitumor activity was determined for 7-day average percent weight change against P-388 leukemia in mice at a dose of 16 mg/kg; how it was run: as §2
[44] = test system: Mus musculus; assay: Percent increase in life span against P-388 leukemia in mice was determined at a dose of 16 mg/kg; details: P388; how it was run: as §4
[45] = test system: Mus musculus; assay: Antitumor activity was determined for average weight on day 1 against P-388 leukemia in mice at a dose of 16 mg/kg; how it was run: as §2
[46] = test system: Mus musculus; assay: Antitumor activity was determined for 7-day average percent weight change against P-388 leukemia in mice at a dose of 32 mg/kg; how it was run: as §2
[47] = test system: Mus musculus; assay: Antitumor activity was determined for average weight on day 1 against P-388 leukemia in mice at a dose of 32 mg/kg; how it was run: as §3
[48] = test system: Mus musculus; assay: Antitumor activity was determined for survival range of mice against P-388 leukemia in mice at a dose of 32 mg/kg; how it was run: as §1
[49] = test system: Mus musculus; assay: Antitumor activity was determined for 7-day average percent weight change against P-388 leukemia in mice at a dose of 8 mg/kg; how it was run: as §2

O=C(O)[C@H]1OC(n2cc(F)c(=O)[nH]c2=O)[C@H](O)[C@@H]1O (stereo not given in full)
Survival median [1]: 18 | Average weight [2]: 0 g mouse-1 | Average weight [3]: 25 g mouse-1 | Survival range [4]: 16 | Average weight [5]: 2.6 g mouse-1 | Weight change [6]: 7% | Survival median [7]: 16 | Survival median [8]: 15 | Average weight [9]: 23.8 g mouse-1 | Survival range [10]: 14 | Survival range [11]: 13 | Survival median [12]: 16 | ILS at 100 mg/kg [13]: 45% | Weight change [14]: 0% | Survival median [15]: 14 | Average weight [16]: 2 g mouse-1 | IC50 [17]: > 1000 µM | Weight change [18]: 8% | Weight change [19]: -3% | Survival range [20]: 16 | Average weight [21]: 24.2 g mouse-1 | Survival range [22]: 15 | ILS at 50 mg/kg [23]: 36% | Average weight [24]: 24.6 g mouse-1 | ILS at 25 mg/kg [25]: 27% | Average weight [26]: 1.6 g mouse-1 | Average weight [27]: -0.8 g mouse-1 | ILS at 200 mg/kg [28]: 45% | ILS at 300 mg/kg [29]: 63% | Weight change [30]: 10% | Average weight [31]: 23.6 g mouse-1

NC[C@H]1OC(n2cc(F)c(=O)[nH]c2=O)[C@H](O)[C@@H]1O (stereo not given in full)
ILS at 8 mg/kg [32]: 0% | Survival range [33]: 10 | Average weight [34]: 3.2 g mouse-1 | ILS at 32 mg/kg [35]: 8% | Average weight [36]: 5.8 g mouse-1 | Survival range [37]: 11 | Survival median [38]: 12 | IC50 [17]: 38 µM | Average weight [39]: 4.4 g mouse-1 | Survival median [40]: 12 | Survival median [41]: 13 | Average weight [42]: 25.6 g mouse-1 | Weight change [43]: 16% | ILS at 16 mg/kg [44]: 0% | Average weight [45]: 26.4 g mouse-1 | Weight change [46]: 12% | Average weight [47]: 26.8 g mouse-1 | Survival range [48]: 11 | Weight change [49]: 23%
